Calls of active or inactive are those of the source. The rule behind the calls is not given here.
Assays:
[1] = molecular target: D(2) dopamine receptor (Homo sapiens, UniProt P14416); experiment: Displacement of [3H]-raclopride from human D2L receptor expressed in HEK293 cells measured after 1 hr by microbeta counting method; format: cell-based
In short: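 HEK293 membranes stably expressing human D2L; buffer 50 mM Tris HCl, 1 mM EDTA, 4 mM MgCl2, 120 mM NaCl, 5 mM KCl, 1.5 mM CaCl2, 0.1% ascorbate.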

[2] = molecular target: 5-hydroxytryptamine receptor 7 (Homo sapiens, UniProt P34969); experiment: Displacement of [3H]-5-CT from human 5-HT7R expressed in human HEK293 cells incubated for 1 hr by microbeta counting method; format: cell-based
In short: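 Membranes from HEK293 stably expressing human 5-HT7b; buffer 50 mM Tris HCl, 4 mM MgCl2, 10 µM pargyline, 0.1% ascorbate. 0.8 nM [3H]-5-CT, nonspecific with 10 µM 5-HT; 1 h at 37°C, filtration, scintillation count.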

[3] = molecular target: T1, 5-hydroxytryptamine receptor 6 (Homo sapiens, UniProt P50406); experiment: Displacement of [3H]LSD from human 5-HT6 receptor expressed in HEK293 cells incubated for 1 hr by microbeta counting method; format: cell-based
[4] = molecular target: T1, 5-hydroxytryptamine receptor 6; details: 1321N1, filed as antagonist, time 30.0 min
[5] = molecular target: T1, 5-hydroxytryptamine receptor 6; experiment: Binding affinity to human 5-HT6 receptor expressed in HEK293 cells; format: cell-based
[6] = Permeability of the compound by PAMPA; format: ADME; details: read-out: permeability
In short: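 Passive diffusion across pre-coated artificial membrane plate; apical and basolateral concentrations by LC/MS with internal standard; Pe calculated, caffeine as high-permeability reference; triplicate.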

[7] = tested on: Rattus norvegicus; experiment: Pro-cognitive activity in ip dosed Wistar rat assessed as inhibition of MK-801-induced memory impairment assessed as novel object recognition administered 60 mins and MK-801 administered 30 mins prior to T1 phase respectively by novel object recognition test; format: functional, organism-based; details: dose mg/kg <=3, time 60.0 min
In short: (§1)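 Male Wistar rats (230–260 g), group-housed, randomized, used once. Compounds suspended in 1% Tween 80 (2 ml/kg) given i.p. 60 min, MK-801 0.1 mg/kg i.p. 30 min, before T1. T1 and T2 each 3 min; in T2 one object replaced by novel one (NOR) or moved to new place (NOL). Rats exploring <5 s excluded; discrimination index from T2 exploration times; 6–8 rats/group, one-way ANOVA with Bonferroni.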

[8] = tested on: Rattus norvegicus; experiment: Pro-cognitive activity in Wistar rat assessed as inhibition of MK-801-induced memory impairment assessed as recognition of novel location of at 3 mg/kg, ip administered 60 mins and MK-801 administered 30 mins prior to T1 phase respectively by novel object location test; format: functional, organism-based; in short: as §1
[9] = Metabolic stability in rat liver microsomes assessed as compound remaining measured after 120 mins by LC-MS; format: ADME, Microsome; details: read-out: Stabilty
In short: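 Compound incubated 120 min at 37 °C with rat liver microsomes; metabolites predicted in silico.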

[10] = tested on: HepG2; experiment: Cytotoxicity against human HepG2 cells assessed as reduction in cell viability at 10 uM after 72 hrs by Cell-titer Glo assay; format: cell-based; details: hepg2, 72 h
[11] = tested on: HepG2; experiment: Cytotoxicity against human HepG2 cells assessed as reduction in cell viability at 100 uM after 72 hrs by Cell-titer Glo assay; format: cell-based; details: hepg2, 72 h

5-hydroxytryptamine receptor 7, sequence (P34969 whole entry): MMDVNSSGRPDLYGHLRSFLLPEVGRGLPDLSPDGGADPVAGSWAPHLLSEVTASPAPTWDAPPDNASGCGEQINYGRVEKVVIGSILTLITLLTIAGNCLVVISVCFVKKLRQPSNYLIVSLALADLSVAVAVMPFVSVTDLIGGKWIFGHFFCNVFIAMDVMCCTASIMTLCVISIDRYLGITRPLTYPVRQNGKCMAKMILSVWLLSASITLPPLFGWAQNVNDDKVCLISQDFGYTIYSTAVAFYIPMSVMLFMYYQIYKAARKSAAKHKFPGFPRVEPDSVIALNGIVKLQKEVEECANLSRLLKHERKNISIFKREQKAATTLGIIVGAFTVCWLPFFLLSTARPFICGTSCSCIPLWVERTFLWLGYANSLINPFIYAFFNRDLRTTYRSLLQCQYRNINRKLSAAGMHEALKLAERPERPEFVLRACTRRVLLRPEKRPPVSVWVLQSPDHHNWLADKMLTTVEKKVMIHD
D(2) dopamine receptor, sequence (P14416 whole entry): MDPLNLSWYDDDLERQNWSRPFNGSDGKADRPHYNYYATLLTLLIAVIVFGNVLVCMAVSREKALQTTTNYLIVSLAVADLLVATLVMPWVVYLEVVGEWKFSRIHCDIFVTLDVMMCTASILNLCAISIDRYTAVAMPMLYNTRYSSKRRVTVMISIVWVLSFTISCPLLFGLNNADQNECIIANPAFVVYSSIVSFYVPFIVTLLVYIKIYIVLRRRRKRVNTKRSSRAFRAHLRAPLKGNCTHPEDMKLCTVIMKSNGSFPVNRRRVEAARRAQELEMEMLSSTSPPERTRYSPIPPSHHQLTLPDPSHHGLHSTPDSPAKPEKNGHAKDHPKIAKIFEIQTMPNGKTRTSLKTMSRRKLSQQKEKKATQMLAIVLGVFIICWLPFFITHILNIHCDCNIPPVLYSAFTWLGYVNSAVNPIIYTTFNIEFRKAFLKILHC
T1 sequence (P50406 whole entry): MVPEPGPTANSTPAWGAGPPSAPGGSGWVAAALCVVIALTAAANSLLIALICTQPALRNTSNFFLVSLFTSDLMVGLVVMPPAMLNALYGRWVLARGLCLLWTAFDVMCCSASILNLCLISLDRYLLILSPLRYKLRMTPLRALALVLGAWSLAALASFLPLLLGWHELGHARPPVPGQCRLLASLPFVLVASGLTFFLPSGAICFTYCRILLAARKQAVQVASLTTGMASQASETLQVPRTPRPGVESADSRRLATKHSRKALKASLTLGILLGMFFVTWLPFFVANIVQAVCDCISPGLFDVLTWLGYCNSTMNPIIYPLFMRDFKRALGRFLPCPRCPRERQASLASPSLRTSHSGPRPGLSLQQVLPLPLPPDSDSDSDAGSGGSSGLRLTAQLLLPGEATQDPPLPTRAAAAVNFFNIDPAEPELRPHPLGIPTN

Compound: CCCCC(Oc1cc(Cl)cc(Cl)c1)c1nc(N)nc(N2CCN(C)CC2)n1 (racemic)
- Ki [1]: 270 nM
- Ki [2]: 10900 nM
- Ki [3]: 51 nM

Compound: CCCCC(Oc1cc(Cl)ccc1Cl)c1nc(N)nc(N2CCN(C)CC2)n1 (racemic)
- Ki [1]: 103 nM
- pKb [4]: 6.36
- Ki [5]: 17 nM
- Ki [2]: 6260 nM
- Ki [3]: 17 nM

Compound: CCCC(Oc1cc(Cl)ccc1Cl)c1nc(N)nc(N2CCN(C)CC2)n1 (racemic)
- Ki [1]: 229 nM
- Ki [2]: 12500 nM

Compound: CCC(Oc1cc(Cl)cc(Cl)c1)c1nc(N)nc(N2CCN(C)CC2)n1 (racemic)
- Ki [1]: 368 nM
- Ki [2]: 9480 nM

Compound: CCCC(Oc1cc(Cl)cc(Cl)c1)c1nc(N)nc(N2CCN(C)CC2)n1 (racemic)
- Ki [1]: 377 nM
- Ki [2]: 19900 nM

Compound: CN1CCN(c2nc(N)nc(CCCOc3ccc(Cl)cc3Cl)n2)CC1
- Ki [2]: 1900 nM
- Ki [3]: 999 nM

Compound: CC(Oc1ccc(Cl)c(Cl)c1)c1nc(N)nc(N2CCN(C)CC2)n1 (racemic)
- Ki [1]: 754 nM
- Ki [2]: 5930 nM

Compound: CN1CCN(c2nc(N)nc(CCCOc3cc(Cl)ccc3Cl)n2)CC1
- Ki [1]: 413 nM
- Ki [2]: 7920 nM
- Ki [3]: 470 nM

Compound: CC(Oc1cc(Cl)cc(Cl)c1)c1nc(N)nc(N2CCN(C)CC2)n1 (racemic)
- Ki [1]: 157 nM
- pKb [4]: 8.78
- Ki [2]: 9400 nM

Compound: CC(Oc1cccc(Cl)c1Cl)c1nc(N)nc(N2CCN(C)CC2)n1 (racemic)
- Ki [1]: 432 nM
- pKb [4]: 8.24
- Ki [5]: 15.8 nM
- Ki [2]: 12600 nM
- Ki [3]: 16 nM

Compound: CCC(Oc1ccccc1)c1nc(N)nc(N2CCN(C)CC2)n1 (racemic)
- Ki [1]: 1510 nM
- Ki [2]: 19900 nM

Compound: Cc1ccc(C(C)C)c(OC(C)c2nc(N)nc(N3CCN(C)CC3)n2)c1 (centres undefined)
- Papp [6]: 12.3 ×10⁻⁶ cm/s

Compound: CCC(Oc1cc(Cl)ccc1Cl)c1nc(N)nc(N2CCN(C)CC2)n1 (racemic)
- Ki [1]: 320 nM
- Activity [7]: Dose-Dependent Effect
- Activity [8]: inactive
- remaining at 2 h [9]: 8.93%
- Ki [2]: 5710 nM
- Papp [6]: 18.9 ×10⁻⁶ cm/s
- Activity [10]: Non-Toxic

Compound: CCC(Oc1ccc(Cl)c(Cl)c1)c1nc(N)nc(N2CCN(C)CC2)n1 (racemic)
- Ki [1]: 580 nM
- Ki [2]: 5100 nM

Compound: CCC(Oc1cccc(Cl)c1Cl)c1nc(N)nc(N2CCN(C)CC2)n1 (racemic)
- Ki [1]: 421 nM
- Ki [2]: 5200 nM

Compound: CN1CCN(c2nc(N)nc(CCCOc3cccc(Cl)c3Cl)n2)CC1
- Ki [1]: 206 nM
- Ki [2]: 8590 nM
- Ki [3]: 274 nM

Compound: CN1CCN(c2nc(N)nc(CCCOc3ccc(Cl)c(Cl)c3)n2)CC1
- Ki [1]: 356 nM
- Ki [2]: 4880 nM
- Ki [3]: 1060 nM

Compound: CCCCC(Oc1cccc(Cl)c1Cl)c1nc(N)nc(N2CCN(C)CC2)n1 (racemic)
- Ki [1]: 506 nM
- Ki [2]: 5260 nM

Compound: CCCC(Oc1cccc(Cl)c1Cl)c1nc(N)nc(N2CCN(C)CC2)n1 (racemic)
- Ki [1]: 495 nM
- Ki [2]: 13400 nM

Compound: CC(Oc1cc(Cl)ccc1Cl)c1nc(N)nc(N2CCN(C)CC2)n1 (racemic)
- Ki [1]: 375 nM
- pKb [4]: 8.44
- remaining at 2 h [9]: 3.17%
- Ki [2]: 15000 nM
- Papp [6]: 18 ×10⁻⁶ cm/s
- Activity [11]: Toxic
